Assay results as given in article PMC5114172 (Journal of applied toxicology : JAT, 2016).

Tests used:
PBMCs = test: IL-1β secretion assay; format: cell-based, human
Outline: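 NK cells, MD-PBMCs, PBMCs or granulocytes (1.5 million/mL) or PBMC+granulocytes (0.75 million/mL each), per donor, exposed 24 h, 48 h or 6 days to 0.05–5 μM test compound diluted from DMSO stock, with DMSO controls. Supernatants kept at −70 °C. IL-1β by sandwich ELISA: HRP detection antibody, acid-stopped substrate, A450 against standards. Detection limit 3 pg/mL; triplicates; ANOVA then t test versus control, p<0.05.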

Granulocytes = test: Cell viability, trypan blue exclusion; format: cell-based, human; conditions: Granulocytes, 24 h, 0.05 μM DBT

CCC[CH2][Sn][CH2]CCC [DBT, Dibutyltin]
average of the maximum fold increase in IL-β secretion (PBMCs; 24 h, across donors): 3.2 fold
Interleukin 1 beta secreted (PBMCs; donor F148, 24 h, 0.05 μM DBT): 120.533 ± 8.211 ng/mL
Interleukin 1 beta secreted (PBMCs; donor F148, 24 h, 0.1 μM DBT): 107.467 ± 4.636 ng/mL
Interleukin 1 beta secreted (PBMCs; donor F148, 24 h, 0.25 μM DBT): 137.333 ± 3.926 ng/mL
Interleukin 1 beta secreted (PBMCs; donor F148, 24 h, 0.5 μM DBT): 32.4 ± 1.833 ng/mL
Interleukin 1 beta secreted (PBMCs; donor F148, 24 h, 1 μM DBT): 11.6 ± 11.085 ng/mL
Interleukin 1 beta secreted (PBMCs; donor F148, 24 h, 2.5 μM DBT): 12.133 ± 0.462 ng/mL
Interleukin 1 beta secreted (PBMCs; donor F148, 24 h, 5 μM DBT): 11.867 ± 0.924 ng/mL
Interleukin 1 beta secreted (PBMCs; donor F148, 48 h, 0.05 μM DBT): 15851 ± 836 ng/mL
Interleukin 1 beta secreted (PBMCs; donor F148, 48 h, 0.1 μM DBT): 17620 ± 257 ng/mL
Interleukin 1 beta secreted (PBMCs; donor F148, 48 h, 0.25 μM DBT): 18728 ± 597 ng/mL
Interleukin 1 beta secreted (PBMCs; donor F148, 48 h, 0.5 μM DBT): 5493 ± 409 ng/mL
Interleukin 1 beta secreted (PBMCs; donor F148, 48 h, 1 μM DBT): 2224 ± 329 ng/mL
Interleukin 1 beta secreted (PBMCs; donor F148, 48 h, 5 μM DBT): 483 ± 358 ng/mL
Interleukin 1 beta secreted (PBMCs; donor F148, 6 day, 0.1 μM DBT): 25 ± 0 ng/mL
Interleukin 1 beta secreted (PBMCs; donor F148, 6 day, 0.25 μM DBT): 25 ± 1 ng/mL
Interleukin 1 beta secreted (PBMCs; donor F148, 6 day, 0.5 μM DBT): 6 ± 0 ng/mL
Interleukin 1 beta secreted (PBMCs; donor F154, 24 h, 0.05 μM DBT): 5.056 ± 0.273 ng/mL
Interleukin 1 beta secreted (PBMCs; donor F154, 24 h, 0.1 μM DBT): 4.568 ± 0.168 ng/mL
Interleukin 1 beta secreted (PBMCs; donor F154, 24 h, 0.25 μM DBT): 1.383 ± 0.123 ng/mL
Interleukin 1 beta secreted (PBMCs; donor F154, 24 h, 0.5 μM DBT): 0.765 ± 0.084 ng/mL
Interleukin 1 beta secreted (PBMCs; donor F154, 24 h, 1 μM DBT): 0.38 ± 0.013 ng/mL
Interleukin 1 beta secreted (PBMCs; donor F154, 24 h, 2.5 μM DBT): 0.111 ± 0.067 ng/mL
Interleukin 1 beta secreted (PBMCs; donor F154, 48 h, 0.05 μM DBT): 4249 ± 294 ng/mL
Interleukin 1 beta secreted (PBMCs; donor F154, 48 h, 0.1 μM DBT): 4193 ± 556 ng/mL
Interleukin 1 beta secreted (PBMCs; donor F154, 48 h, 0.25 μM DBT): 1687 ± 42 ng/mL
Interleukin 1 beta secreted (PBMCs; donor F154, 48 h, 0.5 μM DBT): 1036 ± 128 ng/mL
Interleukin 1 beta secreted (PBMCs; donor F154, 48 h, 1 μM DBT): 1325 ± 72 ng/mL
Interleukin 1 beta secreted (PBMCs; donor F154, 48 h, 2.5 μM DBT): 378 ± 61 ng/mL
Interleukin 1 beta secreted (PBMCs; donor F154, 48 h, 5 μM DBT): 193 ± 0 ng/mL
Interleukin 1 beta secreted (PBMCs; donor F154, 6 day, 0.05 μM DBT): 3507 ± 155 ng/mL
Interleukin 1 beta secreted (PBMCs; donor F154, 6 day, 0.1 μM DBT): 3300 ± 114 ng/mL
Interleukin 1 beta secreted (PBMCs; donor F154, 6 day, 0.25 μM DBT): 3816 ± 464 ng/mL
Interleukin 1 beta secreted (PBMCs; donor F154, 6 day, 0.5 μM DBT): 2056 ± 114 ng/mL
Interleukin 1 beta secreted (PBMCs; donor F154, 6 day, 1 μM DBT): 2531 ± 464 ng/mL
Interleukin 1 beta secreted (PBMCs; donor F154, 6 day, 2.5 μM DBT): 586 ± 179 ng/mL
Interleukin 1 beta secreted (PBMCs; donor F154, 6 day, 5 μM DBT): 118 ± 146 ng/mL
Interleukin 1 beta secreted (PBMCs; donor F159, 24 h, 0.05 μM DBT): 2.812 ± 0.15 ng/mL
fold increase in IL-1β secretion (PBMCs; donor F159, 24 h, 0.05 μM DBT): 1.7 fold
Interleukin 1 beta secreted (PBMCs; donor F159, 24 h, 0.1 μM DBT): 6.376 ± 0.233 ng/mL
fold increase in IL-1β secretion (PBMCs; donor F159, 24 h, 0.1 μM DBT): 3.8 fold
Interleukin 1 beta secreted (PBMCs; donor F159, 24 h, 0.25 μM DBT): 5.803 ± 0.15 ng/mL
fold increase in IL-1β secretion (PBMCs; donor F159, 24 h, 0.25 μM DBT): 3.4 fold
Interleukin 1 beta secreted (PBMCs; donor F159, 24 h, 0.5 μM DBT): 1.667 ± 0.112 ng/mL
Interleukin 1 beta secreted (PBMCs; donor F159, 24 h, 1 μM DBT): 0.812 ± 0.065 ng/mL
Interleukin 1 beta secreted (PBMCs; donor F159, 48 h, 0.05 μM DBT): 1034 ± 299 ng/mL
Interleukin 1 beta secreted (PBMCs; donor F159, 48 h, 0.1 μM DBT): 1211 ± 71 ng/mL
Interleukin 1 beta secreted (PBMCs; donor F159, 48 h, 0.25 μM DBT): 1243 ± 192 ng/mL
Interleukin 1 beta secreted (PBMCs; donor F159, 48 h, 0.5 μM DBT): 1099 ± 93 ng/mL
Interleukin 1 beta secreted (PBMCs; donor F159, 48 h, 1 μM DBT): 1246 ± 9 ng/mL
Interleukin 1 beta secreted (PBMCs; donor F159, 48 h, 2.5 μM DBT): 532 ± 101 ng/mL
Interleukin 1 beta secreted (PBMCs; donor F159, 48 h, 5 μM DBT): 565 ± 15 ng/mL
Interleukin 1 beta secreted (PBMCs; donor F159, 6 day, 0.05 μM DBT): 210 ± 62 ng/mL
Interleukin 1 beta secreted (PBMCs; donor F159, 6 day, 0.1 μM DBT): 236 ± 10 ng/mL
Interleukin 1 beta secreted (PBMCs; donor F159, 6 day, 0.25 μM DBT): 507 ± 21 ng/mL
Interleukin 1 beta secreted (PBMCs; donor F159, 6 day, 0.5 μM DBT): 229 ± 7 ng/mL
Interleukin 1 beta secreted (PBMCs; donor F159, 6 day, 1 μM DBT): 256 ± 12 ng/mL
Interleukin 1 beta secreted (PBMCs; donor F159, 6 day, 2.5 μM DBT): 52 ± 1 ng/mL
Interleukin 1 beta secreted (PBMCs; donor F159, 6 day, 5 μM DBT): 51 ± 9 ng/mL
Interleukin 1 beta secreted (PBMCs; donor F173, 24 h, 0.05 μM DBT): 7.072 ± 0.935 ng/mL
Interleukin 1 beta secreted (PBMCs; donor F173, 24 h, 0.1 μM DBT): 8.1 ± 0.822 ng/mL
Interleukin 1 beta secreted (PBMCs; donor F173, 24 h, 0.25 μM DBT): 4.443 ± 0.405 ng/mL
Interleukin 1 beta secreted (PBMCs; donor F173, 24 h, 0.5 μM DBT): 20.063 ± 1.077 ng/mL
Interleukin 1 beta secreted (PBMCs; donor F173, 24 h, 1 μM DBT): 9.989 ± 0.155 ng/mL
Interleukin 1 beta secreted (PBMCs; donor F173, 24 h, 2.5 μM DBT): 3.813 ± 0.058 ng/mL
Interleukin 1 beta secreted (PBMCs; donor F173, 24 h, 5 μM DBT): 2.517 ± 0.073 ng/mL
Interleukin 1 beta secreted (PBMCs; donor F173, 48 h, 0.05 μM DBT): 614 ± 63 ng/mL
Interleukin 1 beta secreted (PBMCs; donor F173, 48 h, 0.1 μM DBT): 500 ± 41 ng/mL
Interleukin 1 beta secreted (PBMCs; donor F173, 48 h, 0.25 μM DBT): 425 ± 20 ng/mL
Interleukin 1 beta secreted (PBMCs; donor F173, 48 h, 0.5 μM DBT): 745 ± 36 ng/mL
Interleukin 1 beta secreted (PBMCs; donor F173, 48 h, 1 μM DBT): 2064 ± 194 ng/mL
Interleukin 1 beta secreted (PBMCs; donor F173, 48 h, 2.5 μM DBT): 591 ± 32 ng/mL
Interleukin 1 beta secreted (PBMCs; donor F173, 48 h, 5 μM DBT): 478 ± 32 ng/mL
Interleukin 1 beta secreted (PBMCs; donor F173, 6 day, 0.05 μM DBT): 465 ± 151 ng/mL
Interleukin 1 beta secreted (PBMCs; donor F173, 6 day, 0.1 μM DBT): 398 ± 28 ng/mL
Interleukin 1 beta secreted (PBMCs; donor F173, 6 day, 0.25 μM DBT): 453 ± 16 ng/mL
Interleukin 1 beta secreted (PBMCs; donor F173, 6 day, 0.5 μM DBT): 932 ± 8 ng/mL
Interleukin 1 beta secreted (PBMCs; donor F173, 6 day, 1 μM DBT): 690 ± 15 ng/mL
Interleukin 1 beta secreted (PBMCs; donor F173, 6 day, 2.5 μM DBT): 181 ± 8 ng/mL
Interleukin 1 beta secreted (PBMCs; donor F173, 6 day, 5 μM DBT): 145 ± 2 ng/mL
Percent Viable Cells (Granulocytes): 90±8%
